Assay outcomes: PubChem, several laboratories
Furin inh: blocks human furin protease activity; inhibition, % at 20 µM or 30 µM; 220,000 tested, 0.061% active; P09958; purified furin, fluorogenic substrate cleavage; in the data active means inhibition above about 25%
MT stabilizer: stabilizes microtubules in HeLa cells. HeLa tubulin immunostaining HCS, 24 h; share of cells brighter than vehicle mean+2SD. % tubulin-high responders, % at 10 µM. 200,000 tested, 0.83% active. AID 2205;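 active means plate Z-score above 3 for both tubulin-high and condensed-nucleus cell shares, with cell loss under 80%, at 10 µM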;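 further: anti alpha tubulin signal scored within the nucleus-defined area of each cell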
HSV replic up: increases HSV replication in cells; HSV replication augmentation in cells, fold increase; maximum fold increase; 220,000 tested, 0.005% active; AID 1956; in the data active means maximum fold increase above about 1.5; tested in PC3 cells
Autophagy HCS: autophagy modulation, high-content screen; MEF GFP-LC3 puncta imaging; test concentration mostly 10 µM; calls only at 10 µM (by protocol); 190,000 tested, 0.98% active;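 active means percentage of spot-positive cells more than 3 SD above its plate mean, without a fluorescence outlier flag or 80% toxicity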;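 further: spot-positive cell cutoff set from DMSO-treated cells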
Insulin prom up: MIN6 insulin promoter up-regulation; z-score at 5 µM; 190,000 tested, 0.3% active; MIN6 insulin promoter-GFP reporter, high-content imaging; hits give high values;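 active means z-score above 3 at 5 µM with at least 500 cells counted in the well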
b-catenin transl: beta-catenin nuclear translocation modulation; HeLa beta-catenin nuclear translocation, immunofluorescence imaging; nuclear translocation activity, % at 5 µM; 190,000 tested, 0.3% active; AID 1665;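 active means nuclear translocation activity above 50% at 5 µM, with a well cell count of 50 or more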;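 further: per-cell ratio of nuclear to cytoplasmic median beta-catenin stain intensity; plate controls were DMSO negative control for no effect and GSK-3 inhibitor IX positive control for full effect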
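Technique: fluorescence imaging of beta-catenin antibody stain plus DAPI / Material: human HeLa cell line / Incubation: compound treatment 24 h, 37°C, 5% CO2 / Read-out basis: % activation of per-cell nuclear versus cytoplasmic median beta-catenin signal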
An asterisk follows results filed as active; i = inactive; ? = inconclusive; / = no result shown; + = active, no number. Hits are enriched below; roughly 1.9% of the tested compounds scored in any of these assays.

SMILES	Furin inh	MT stabilizer	HSV replic up	Autophagy HCS	Insulin prom up	b-catenin transl
COCCCN1CN(S(=O)(=O)c2ccc(Cl)cc2)c2nc3ccccc3nc21	-1.3	3.3	i	i	-0.39	-2.2
CSc1nc(N)nc(SCC(=O)c2ccccc2)c1C#N	-0.8	2.3	i	+	-0.83	-0.5
c1cn2cc(CN3CCOCC3)nc2s1	-27.0	1.6	i	i	0.67	-4.6
CCCCNC(=O)NS(=O)(=O)c1ccc(C(=O)OC)o1	-8.1	3.4	i	i	0.41	/
CNC(=O)CN(c1ccc(OC)cc1)S(=O)(=O)c1ccc(F)cc1	-18.1	3.3	i	i	/	-2.7
Cc1ccc(C)c(C2=CSC3=NCCN23)c1	-22.8	2.0	i	/	-0.3	0.6
Nc1nc(CN2CCN(c3ccccc3)CC2)nc(Nc2ccc(Cl)cc2)n1	-26.8	4.5	i	i	-1.24	-1.7
O=C(/C(=C\c1ccccc1)c1nc2ccccc2[nH]1)c1ccc(Cl)cc1	-21.3	22.2*	i	i	-0.55	0.9
O=C(Nc1ccc(N2CCCC2)cc1)c1cccc(F)c1	-19.1	43.0*	i	i	-0.09	/
COc1cc(CN2CCN(c3cccc(Cl)c3)CC2)cc(OC)c1OC	-13.8	46.1*	i	i	/	-1.6
Cc1cc(N2CCCC2)ccc1/C=C1/C(=O)N(C)C(=S)N1C	-14.7	25.4*	/	i	/	19.6
CCN(CC)C(=O)CSc1nc2ncccc2[nH]1	-4.7	5.1	i	i	0.96	-0.8
CC1(C)Cc2nc3sc4c(SCC(=O)NCc5ccccc5)ncnc4c3cc2CO1	-8.9	35.1*	i	+	-2.14	/
Cc1ccc(C(=O)CSc2nc(-c3ccccc3)ccc2C#N)cc1	-21.0	5.9	?	+	2.83	-2.3
CCOC(=O)N1CCN(C(=O)Nc2ccc3nc(C)sc3c2)CC1	-21.4	3.9	i	i	0.88	-0.1
COc1ccc(NC(=O)c2c(Cl)n(C)c3ccccc23)cc1	-23.0	48.8*	i	i	0.67	2.6
Cn1c(C(=O)N2CCC(C(=O)N3CCN(Cc4ccc5c(c4)OCO5)CC3)CC2)cc2sccc21	-19.8	3.3	i	i	4.67*	-2.8
CC(=O)Cn1ncc(Br)c(Br)c1=O	-19.3	13.1	i	+	/	1.1
O=C(CN1CCN(Cc2ccccc2)CC1)Nc1ccccc1-c1ccccc1	-25.1	3.4	i	i	-0.35	1.3
COc1ccc(-c2nc(NC(=O)C3=NN(c4cccc(C)c4)C(=O)CC3)sc2C)cc1	-12.3	2.2	i	i	-1.7	-1.7
O=C(C1CCC(CNS(=O)(=O)c2cccc3cccnc23)CC1)N1CCc2ccccc21 (centres undefined)	-15.5	5.9	i	+	?	/
Cn1c(=O)c2c(nc(SCC(=O)N3CCc4ccccc43)n2Cc2ccc(F)cc2)n(C)c1=O	28.4*	2.4	/	i	/	/
COc1cccc(-c2cc(=O)c3cc(NC(=O)c4ccc(Cl)cc4)ccc3[nH]2)c1	-12.3	25.7*	i	i	1.26	-0.1
CCCCNc1c(NC(C)=O)c(=O)oc2ccccc12	-5.1	3.2	i	i	-0.4	-2.1
NNc1nc2c(-c3ccc(Cl)cc3)nnn2c2ccccc12	-29.1	8.0	?	+	2.27	-0.7
SMILES	Furin inh	MT stabilizer	HSV replic up	Autophagy HCS	Insulin prom up	b-catenin transl
CC(C)NC(=S)N(C)C1(c2ccccc2Cl)CCCCC1=O (centres undefined)	-16.1	3.0	i	i	-0.47	-1.7
CC(=O)N1CCc2c(sc(NC(=O)c3ccc4c(c3)OCCO4)c2C#N)C1	-26.1	33.7*	i	i	-0.06	56.6*
COC(=O)Cc1c(C(=O)OC)nnn1-c1ccc(OC(F)(F)F)cc1	-10.4	4.6	i	i	0.48	-1.5
COCc1cc(C)nc(Nc2ccccc2C)c1C#N	-7.1	3.3	i	i	3.32*	-2.9
CCc1nc(NC(=O)NS(=O)(=O)c2ccccc2C(=O)OC)nc(OC)n1	-28.0	4.3	i	i	/	-1.6
COc1ccc(C[C@H]2c3cc(O)c(OC)cc3CC[N+]2(C)[O-])cc1O (some centres undefined)	-30.8	/	i	/	/	-0.8
Cc1ccccc1-n1nnnc1SCC(=O)NCC1CCCO1 (centres undefined)	-9.7	8.4	i	+	0.14	1.9
